# Measured values: ChEMBL document CHEMBL4433221, “Novel Sustainable-by-Design HDAC Inhibitors for the Treatment of Alzheimer's Disease” (ACS Med Chem Lett, 2019)
# Activity calls are given as the source filed them. No cut-off for these calls is given here.
# How the values were obtained:
# [1] = Permeability of the compound at pH 7.4 PBS buffer at 100 uM measured upto 6 hrs by PAMPA-BBB assay
# Histone deacetylase 1 = Histone deacetylase 1 (Homo sapiens, UniProt Q13547); experiment: Inhibition of human recombinant HDAC1 at 10 uM using ZMAL (Z-(Ac)Lys-AMC fluorogenic substrate incubated for 90 mins by fluorescence method
# Chain of Histone deacetylase 1 (Q13547 whole entry): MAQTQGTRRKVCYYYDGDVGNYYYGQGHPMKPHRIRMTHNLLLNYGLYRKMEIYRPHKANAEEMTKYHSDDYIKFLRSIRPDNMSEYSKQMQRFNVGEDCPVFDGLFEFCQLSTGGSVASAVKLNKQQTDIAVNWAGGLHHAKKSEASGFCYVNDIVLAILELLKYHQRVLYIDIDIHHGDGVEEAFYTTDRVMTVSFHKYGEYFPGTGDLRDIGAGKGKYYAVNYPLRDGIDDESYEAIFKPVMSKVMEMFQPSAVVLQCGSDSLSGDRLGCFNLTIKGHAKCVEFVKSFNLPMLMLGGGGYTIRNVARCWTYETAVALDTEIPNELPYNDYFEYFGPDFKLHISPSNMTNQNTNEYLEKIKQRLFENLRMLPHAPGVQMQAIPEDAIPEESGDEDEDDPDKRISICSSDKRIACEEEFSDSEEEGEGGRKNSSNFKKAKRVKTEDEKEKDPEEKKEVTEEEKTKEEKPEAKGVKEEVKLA
# [2] = biological target: T1, Protein deacetylase HDAC6 (Homo sapiens) (UniProt Q9UBN7); experiment: Inhibition of human recombinant HDAC6 at 10 uM using ZMAL (Z-(Ac)Lys-AMC fluorogenic substrate incubated for 90 mins by fluorescence method
# T1 sequence (whole entry): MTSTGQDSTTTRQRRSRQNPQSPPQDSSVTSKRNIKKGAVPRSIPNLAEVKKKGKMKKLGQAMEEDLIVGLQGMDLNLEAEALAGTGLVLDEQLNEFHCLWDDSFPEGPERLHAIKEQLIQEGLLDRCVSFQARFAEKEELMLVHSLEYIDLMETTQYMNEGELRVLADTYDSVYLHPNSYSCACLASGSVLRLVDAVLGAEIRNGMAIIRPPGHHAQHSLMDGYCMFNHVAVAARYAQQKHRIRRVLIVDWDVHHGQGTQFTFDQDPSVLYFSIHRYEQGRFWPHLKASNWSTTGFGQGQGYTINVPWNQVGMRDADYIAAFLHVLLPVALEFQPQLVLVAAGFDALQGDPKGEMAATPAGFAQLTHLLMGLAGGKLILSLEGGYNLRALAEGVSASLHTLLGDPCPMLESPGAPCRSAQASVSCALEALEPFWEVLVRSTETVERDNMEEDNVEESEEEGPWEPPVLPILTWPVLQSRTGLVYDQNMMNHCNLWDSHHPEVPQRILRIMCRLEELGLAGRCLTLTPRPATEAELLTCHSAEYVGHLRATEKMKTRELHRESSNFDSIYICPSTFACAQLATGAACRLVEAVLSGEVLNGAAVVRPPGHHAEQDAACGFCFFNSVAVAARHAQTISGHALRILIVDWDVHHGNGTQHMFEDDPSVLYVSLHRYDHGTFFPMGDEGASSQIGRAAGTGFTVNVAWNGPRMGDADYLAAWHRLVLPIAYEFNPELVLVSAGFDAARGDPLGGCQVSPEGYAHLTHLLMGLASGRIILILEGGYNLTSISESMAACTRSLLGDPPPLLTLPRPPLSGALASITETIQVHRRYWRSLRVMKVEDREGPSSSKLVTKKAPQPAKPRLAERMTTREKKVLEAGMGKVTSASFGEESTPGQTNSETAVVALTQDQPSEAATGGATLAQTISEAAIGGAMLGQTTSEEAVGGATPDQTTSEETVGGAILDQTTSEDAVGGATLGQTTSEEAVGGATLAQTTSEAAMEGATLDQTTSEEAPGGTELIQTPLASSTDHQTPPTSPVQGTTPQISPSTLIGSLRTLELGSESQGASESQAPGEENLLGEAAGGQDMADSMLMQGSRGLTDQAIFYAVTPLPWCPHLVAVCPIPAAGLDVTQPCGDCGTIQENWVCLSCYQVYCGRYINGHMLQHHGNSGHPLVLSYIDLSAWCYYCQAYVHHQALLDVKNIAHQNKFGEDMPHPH
# [3] = Neurotoxicity against rat CGN cells assessed as cell viability at 25 uM incubated for 24 hrs by MTT assay; assay type: toxicity, cell-based; conditions: read-out: Activity
# How it was run: (§1)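 Primary rat cerebellar granule neuron cultures were exposed for 24 h to 5, 25 or 50 μM. Viability was measured by MTT and expressed as percentage of untreated controls, as mean ± SE of at least three experiments, each run in triplicate.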
# [4] = Neurotoxicity against rat CGN cells assessed as cell viability at 50 uM incubated for 24 hrs by MTT assay; assay type: toxicity, cell-based; conditions: read-out: Activity; how it was run: as §1
# N9 [5] = experiment: Immunomodulatory activity in mouse N9 cells assessed as reduction in LPS-induced iNOS expression at 5 to 25 uM incubated for 24 hrs by Western blot analysis; assay type: functional, cell-based
# How it was run: (§2)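 N9 mouse microglial cells stimulated with LPS (100 ng/mL) and treated at 5 and 25 μM. iNOS and MRC1 levels were read by Western blot with GAPDH as loading control. Densitometry is expressed as percentage of LPS-only cells, as mean ± SE of three independent experiments.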
# N9 [6] = experiment: Immunomodulatory activity in mouse N9 cells assessed as increase in LPS-induced MRC1 expression at 5 to 25 uM incubated for 24 hrs by Western blot analysis; assay type: functional, cell-based; how it was run: as §2
# Rattus norvegicus = species: Rattus norvegicus; experiment: Neuroprotective activity against low serum/K+ deprivation-induced toxicity in rat CGN cells assessed as increase in cell viability at 5 to 25 uM pre-treated for 6 hrs followed by 24 hrs co-treatment with serum/K+ starvation and measured after 24 hrs by MTT assay; assay type: functional, cell-based
# How it was run: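 Primary rat cerebellar granule neurons were pretreated for 6 h, then cotreated for 24 h under low-serum and K+ deprivation to induce death. Viability was compared with control and deprivation-only conditions, with tacrine as reference compound.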
smiles,measurement,setting,value
CN(C)CCCN1c2ccccc2Sc2ccc(Cl)cc21 [CHLORPROMAZINE],"Papp at 6 h, 100 µM",[1],51 nm/s
COc1cccc(CCCCCCCC(=O)O)c1,inhibition,Histone deacetylase 1,< 15%
same,inhibition,[2],< 15%
O=C(CCCCCCC(=O)Nc1ccccc1)NO [VORINOSTAT],"viability at 24 h, 25 µM",[3],70%
same,"viability at 24 h, 50 µM",[4],52%
same,Activity,N9 [5],Active
same,Activity,N9 [6],inactive
same,Activity,Rattus norvegicus,inactive
CCCCCCCCCCCCCCCc1cccc(O)c1,"Papp at 6 h, 100 µM",[1],31 nm/s
Nc1c2c(nc3ccccc13)CCCC2 [TACRINE],"Papp at 6 h, 100 µM",[1],37.5 nm/s
CO/N=C(\C(=O)N[C@@H]1C(=O)N2C(C(=O)O)=C(COC(N)=O)CS[C@H]12)c1ccco1 [CEFUROXIME],"Papp at 6 h, 100 µM",[1],27 nm/s
